VIM-2 inh: inhibitors of Pseudomonas aeruginosa VIM-2 metallo-beta-lactamase; purified VIM-2, nitrocefin hydrolysis, epi-absorbance fluorescence; hit rate 0.89% among 290,000; inhibition, % at 5.6 µM; AID 1527;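 active = inhibition above the mean of all tested compounds plus 3 SD, cutoff set per screening run, cut at about 7.5% in these data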;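 also: red hydrolysis product quenches plate fluorescence so inhibitors raise well fluorescence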
IMP-1 inhibitor: blocks Pseudomonas aeruginosa IMP-1 metallo-beta-lactamase; purified IMP-1, nitrocefin hydrolysis, epi-absorbance fluorescence; inhibition, % at 5.6 µM; hit rate 0.45% among 290,000;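 active = inhibition above the mean plus 3 SD of all compounds in the same screening run, cut at about 4.5% in these data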
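System: Purified IMP-1 | Read-out basis: Percent enzyme inhibition | Controls: IMP-1 with DMSO as 0%, enzyme-free DMSO as 100% | Replicates: One well per compound | Doses: 5.6 µM nominal single concentration | Detection: Epi-absorbance fluorescence, 480 nm excitation, 530 nm emission | Incubation: 25 °C, 15 min preincubation, 25 min reaction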
MEKK2 WT-MEK5: raises or lowers MEK5 binding to wildtype human MEKK2 PB1 domain | hit rate 1.1% among 290,000 | Q9Y2U5 | AID 1531 | bead flow cytometry, Alexa488-MEK5 binding to MEKK2 WT; actives lie on both sides | binding response (% of control), % at 10 µM; in the data active = binding response below about 67% or above about 130%
MEKK3 PB1 HTS: raises or lowers MEK5 binding to the human MEKK3 PB1 domain | Q99759 | bead-based flow cytometry, Alexa488-MEK5 binding to MEKK3; actives lie on both sides; 0 = blocked by unlabeled MEK5, 100 = vehicle | binding response (% of control), % at 10 µM | hit rate 1.4% among 290,000 | AID 1529;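 active = binding response more than 3 SD above or below the average of its plate-row segment, actives on both sides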;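 also: Alexa488 bead fluorescence after subtracting the streptavidin-only scavenger bead signal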
Target sequence (Q99759 whole entry, looked up, the tested form may be a part): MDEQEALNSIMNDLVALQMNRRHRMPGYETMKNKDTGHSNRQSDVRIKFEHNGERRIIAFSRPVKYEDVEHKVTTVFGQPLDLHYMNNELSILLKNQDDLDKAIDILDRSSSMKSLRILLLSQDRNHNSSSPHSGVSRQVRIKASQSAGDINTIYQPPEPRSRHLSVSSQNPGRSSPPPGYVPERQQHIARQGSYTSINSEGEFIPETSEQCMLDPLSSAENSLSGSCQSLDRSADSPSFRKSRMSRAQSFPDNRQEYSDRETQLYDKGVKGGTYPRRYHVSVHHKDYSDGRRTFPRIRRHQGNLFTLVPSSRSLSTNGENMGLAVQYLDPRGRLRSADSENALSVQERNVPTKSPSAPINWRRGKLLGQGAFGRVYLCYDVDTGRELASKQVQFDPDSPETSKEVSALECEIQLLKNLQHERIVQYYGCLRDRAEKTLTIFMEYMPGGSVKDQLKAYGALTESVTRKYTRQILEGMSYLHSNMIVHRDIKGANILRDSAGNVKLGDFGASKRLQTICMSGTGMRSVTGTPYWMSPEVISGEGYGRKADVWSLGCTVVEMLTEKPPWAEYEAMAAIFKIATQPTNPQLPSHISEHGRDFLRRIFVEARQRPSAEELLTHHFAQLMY
MEKK2mut PB1 HTS: signal of MEK5 binding to mutant human MEKK2 PB1 domain; bead flow cytometry, Alexa488-MEK5 binding to MEKK2 mutant; percent response, % at 10 µM; hit rate 0.35% among 290,000; in the data active = percent response above about 24%, passing the limit was not always enough
MEKK2wt confirm: raises or lowers MEK5 binding to wildtype human MEKK2, retest; AID 1892; binding response (% of control), % at 10 µM; bead flow cytometry, Alexa488-MEK5 binding to MEKK2 WT; actives lie on both sides; shares compounds with MEKK3 PB1 HTS; hit rate 2.4% among 5,900; in the data active = binding response below about 16% or above about 210%; inactive = in between
MEKK2mut-MEK5: signal of MEK5 binding to mutant human MEKK2, retest. shares compounds with MEKK3 PB1 HTS. bead flow cytometry, Alexa488-MEK5 binding to MEKK2 mutant. percent response, % at 10 µM. hit rate 2% among 5,900; in the data active = percent response mostly above about 71%, no sharp cut-off; inactive = mostly below about 38%;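 also: higher means compound restores mutant binding toward wildtype level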
MEKK3-MEK5 inh: confirmation of inhibitors of MEK5 binding to human MEKK3; shares compounds with MEKK3 PB1 HTS; bead flow cytometry, Alexa488-MEK5 binding to MEKK3; stronger effect = lower value; binding response (% of control), % at 10 µM; hit rate 1.8% among 5,900;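 active = binding response below 72% of control, or above a set upper limit, though filed actives all read lower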
Large screens that a line does not name were inactive (follow-up assays come after a bar, where shown); [ ] = dose if it differs, or a comment. This is a sample that favours compounds with a hit; in the whole collection about 3.4% have one here.

Cc1csc(N2CCN(c3cc4c(cc3Cl)nc(-c3ccncc3)n4CCCN3CCCC3)CC2)n1	MEKK2 WT-MEK5 147.0 | MEKK2wt confirm inactive | MEKK2mut-MEK5 inactive | MEKK3-MEK5 inh inactive
S=C(NCCCN1CCOCC1)N1CCN(c2nc(-c3ccc(Cl)cc3)cs2)CC1	MEKK2 WT-MEK5 163.0 | MEKK2wt confirm inactive | MEKK2mut-MEK5 inactive | MEKK3-MEK5 inh inactive
CCOC(=O)c1c(NC(=O)CCN2CCOCC2)sc2c1CC(C)(C)OC2	none
CCOc1ccc(N(CC(=O)Nc2cccc(F)c2)S(=O)(=O)c2c(C)noc2C)cc1	none
O=C(Nc1nccs1)C1CC(=O)N(c2ccccc2Cl)C1 (configuration not stated)	none
C/C(=N/Nc1ccc([N+](=O)[O-])cc1)c1ccc(C)cc1C	MEKK2 WT-MEK5 148.0 | MEKK2wt confirm inactive | MEKK2mut-MEK5 inactive | MEKK3-MEK5 inh inactive
CCN(CC)CCN1c2ccccc2Sc2ccc3ccccc3c21	MEKK2 WT-MEK5 136.0 | MEKK2wt confirm inactive | MEKK2mut-MEK5 inactive | MEKK3-MEK5 inh inactive
CC(=O)c1ccc(N(C(=O)Cn2nnc3ccccc32)C(C(=O)NCc2ccccc2)c2ccccn2)cc1 (configuration not stated)	none
Cn1c(CC(=O)Nc2ccccc2)nnc1SCC(=O)NC1=NCCS1	none
Cc1nn(C)c(=O)n1N(C)c1ncc(C(F)(F)F)cc1Cl	MEKK3 PB1 HTS 139 | MEKK2wt confirm inactive | MEKK2mut-MEK5 inactive | MEKK3-MEK5 inh inactive
CCCCCCCNC(=O)C1(CC2CC(c3ccc(Cl)cc3)=NO2)CCNCC1 (configuration not stated)	MEKK2 WT-MEK5 158 | MEKK2wt confirm inactive | MEKK2mut-MEK5 inactive | MEKK3-MEK5 inh inactive
N#Cc1ccsc1NC(=O)CN1CCN(c2ccccc2O)CC1	MEKK3 PB1 HTS 64.0[inhibitor] | MEKK2wt confirm inactive | MEKK2mut-MEK5 inactive | MEKK3-MEK5 inh inactive
O=C(Cc1coc2ccc3ccccc3c12)NC1CCCc2ccccc21 (configuration not stated)	MEKK3 PB1 HTS 135 | MEKK2wt confirm inactive | MEKK2mut-MEK5 inactive | MEKK3-MEK5 inh inactive
CCOc1ccc(NC(=O)c2cc3cc4ccc(OC)cc4nc3o2)cc1	MEKK2 WT-MEK5 1.0[inhibitor], MEKK3 PB1 HTS 2.0[inhibitor] | MEKK2wt confirm inactive | MEKK2mut-MEK5 inactive | MEKK3-MEK5 inh inactive
N=c1n(CCN2CCCCC2)c2ccccc2n1CC(O)c1ccc(Cl)c(Cl)c1 (configuration not stated)	MEKK2 WT-MEK5 142.0 | MEKK2wt confirm inactive | MEKK2mut-MEK5 inactive | MEKK3-MEK5 inh inactive
CCN1CCN(c2ccc(S(=O)(=O)N3CCCCC3)cc2NC(=O)/C=C/c2cc(OC)ccc2OC)CC1	MEKK2 WT-MEK5 174.0, MEKK2mut PB1 HTS 25.0 | MEKK2wt confirm inactive | MEKK2mut-MEK5 inactive | MEKK3-MEK5 inh inactive
CCC(=O)Nc1cccc(C2=NOC3(C2)C[C@@H](C(N)=O)N(C(=O)CC)C3)c1 (some centres not stated)	none (no result: VIM-2 inh, IMP-1 inhibitor)
Nc1ccccc1NC1=CC(=O)CC(c2ccccc2)C1 (configuration not stated)	none
CC(C)(C)S(=O)(=O)c1cnc(N2CCCCC2)nc1N	none
COc1ccc(CN2CCCC(C(=O)N3CCCC3)C2)c(OC)c1 (configuration not stated)	none
CC(=O)Nc1ccc(N2C(=O)CSC2c2ccc(F)cc2)cc1 (configuration not stated)	MEKK3 PB1 HTS 81.0[inhibitor] | MEKK2wt confirm inactive | MEKK2mut-MEK5 inactive | MEKK3-MEK5 inh inactive
O=C(CSc1c[nH]c2ccccc12)N1CCCc2ccccc21	none
CCOc1ccc(NC(=O)CCn2c(=S)oc3ccccc32)cc1	none
O=C(CCCC(=O)OCC(=O)c1ccc(Cl)cc1)NC1CCCCC1	none
COc1ccccc1C1c2ccc3ccccc3c2Oc2ncn(CCN(C)C)c(=N)c21 (configuration not stated)	MEKK2 WT-MEK5 153.0, MEKK2mut PB1 HTS 32.0 | MEKK2wt confirm inactive | MEKK2mut-MEK5 inactive | MEKK3-MEK5 inh inactive
COc1ccc(C(=O)N2CCOCC2)cc1Br	MEKK3 PB1 HTS 125 | MEKK2wt confirm inactive | MEKK2mut-MEK5 inactive | MEKK3-MEK5 inh inactive
Cc1ccc(-c2csc(N3CCN(c4cc5c(cc4Cl)nc(C(C)N)n5CCCO)CC3)n2)cc1 (configuration not stated)	none
CCCOc1cccc(C(=O)NC(=S)Nc2ccc(N3CCN(C)CC3)cc2)c1	VIM-2 inh 12, MEKK2 WT-MEK5 152 | MEKK2wt confirm inactive | MEKK2mut-MEK5 inactive | MEKK3-MEK5 inh inactive
COc1ccc(NC(=O)CSCC(=O)N=c2sccn2C)cc1	none
Cc1cc(C(=O)Nc2cnc3ccccc3c2)ccc1[N+](=O)[O-]	none
Cn1c(=O)cc(N2CCOCC2)[nH]c1=O	MEKK2 WT-MEK5 70[inhibitor] | MEKK2wt confirm inactive | MEKK2mut-MEK5 inactive | MEKK3-MEK5 inh inactive
Cc1nn2c(NC(C)C)c3c(nc2c1-c1ccccc1)CCC3	none
Cc1ccc(S(=O)(=O)NC(C)C(c2cccs2)N2CCOCC2)cc1 (configuration not stated)	none
Cc1cc(Nc2ccc(Cl)cc2)nc(-c2ccccc2O)n1	MEKK2 WT-MEK5 140, MEKK2mut PB1 HTS 28 | MEKK2wt confirm inactive | MEKK2mut-MEK5 inactive | MEKK3-MEK5 inh inactive
Cc1ccc(Cl)cc1Nc1nc(-c2sc(NC(=O)c3cccc(Cl)c3)nc2C)cs1	none
CCN1CCN(CCC(=O)Nc2cc(C)ccc2C)CC1	none
c1ccc(CN2CCC(Nc3nc(-c4ccccc4)nc4ccccc34)CC2)cc1	MEKK2 WT-MEK5 144.0 | MEKK2wt confirm inactive | MEKK2mut-MEK5 inactive | MEKK3-MEK5 inh inactive
Cc1cc(NC(=O)c2ccc3c(c2)OCCO3)ccc1NC(=O)c1ccco1	none
Cc1ccc(S(=O)(=O)NNc2nnc(C)c(=O)[nH]2)cc1	MEKK3 PB1 HTS 135 | MEKK2wt confirm inactive | MEKK2mut-MEK5 inactive | MEKK3-MEK5 inh inactive
N#Cc1ccsc1NC(=O)CN1CCN(S(=O)(=O)c2ccccc2C(F)(F)F)CC1	MEKK3 PB1 HTS 55.0[inhibitor] | MEKK2wt confirm inactive | MEKK2mut-MEK5 inactive | MEKK3-MEK5 inh inactive
O=C(Cc1c[nH]c2ccccc12)N/N=C/c1ccc(F)cc1	MEKK3 PB1 HTS 139.0 | MEKK2wt confirm inactive | MEKK2mut-MEK5 inactive | MEKK3-MEK5 inh inactive
COc1ccc(NC(=O)N2CCCC2C(=O)NCc2ccc(C)cc2)cc1 (configuration not stated)	MEKK3 PB1 HTS 73[inhibitor], MEKK2mut PB1 HTS 62 | MEKK2wt confirm inactive | MEKK2mut-MEK5 inactive | MEKK3-MEK5 inh inactive
CC(NC(=S)NCCc1ccccc1)C(c1cccs1)N1CCN(Cc2ccccc2)CC1 (configuration not stated)	MEKK2 WT-MEK5 138 | MEKK2wt confirm inactive | MEKK2mut-MEK5 inactive | MEKK3-MEK5 inh inactive
CN(C)Cc1cc(O)c(CN(C)C)cc1O	none

Compound activity from PubChem BioAssay.
